# Experimental data pooled from the literature.
# Protocols differ between the studies behind these lines.
# Target: Serine/threonine-protein kinase PAK 2 (PAK2, Homo sapiens, UniProt Q13177)
SMILES,observed,mode,technique,concentration,quantity,result
COc1cc(Cl)c(C(=O)N[C@@H](CN[C@H]2CC[C@@H](N)CC2)Cc2ccc(C#N)cc2)cc1-c1ccc(CN[C@H](C)c2ccc(C)cc2)o1,enzyme activity,inhibitor,,1 µM,remaining activity,98%
CSc1nc(C)c(-c2ccnc(Nc3ccc(N4CCOCC4)cc3)c2)[nH]1,enzyme activity,inhibitor,,10 µM,inhibition,1.4%
COc1cc(Nc2cnc(C#N)c(O[C@H](C)CN(C)C)n2)ncc1-c1cnn(C)c1,enzyme activity,inhibitor,radiometric,10 µM,remaining activity,70%
Cc1c(NC(=O)c2cc(C(N)=O)nc3cc(F)ccc23)c(C(F)(F)F)nn1Cc1ccc(C#N)cc1,cell-free assay,,competition with immobilised ligand,1 µM,remaining binding,88%
CNc1cccc2cc(C(=O)Nc3ccc(C(=O)O)cc3)c(=O)[nH]c12,enzyme activity,inhibitor,,10 µM,inhibition,20%
C=CC(=O)Nc1cc(Nc2nccc(Nc3cc(Cl)c(F)cc3C(C)(C)O)n2)c(OC)cc1N1CC[C@@H](N(C)C)C1,enzyme activity,inhibitor,,1 µM,inhibition,5%
CC(C)(O)c1cncc(-c2nc3ccc(F)cc3n2C2CC2)c1,cell-free assay,,competition with immobilised ligand,1 µM,remaining binding,100%
CCCOc1ccc(OC)c(F)c1C(=O)c1ccc(C(=O)N[C@@H]2CNC[C@H]2NC(=O)c2ccc3[nH]ncc3c2)cc1,enzyme activity,inhibitor,,10 µM,remaining activity,74%
O=C1Nc2ccc(Cl)cc2C1=Cc1cc(Cl)c(O)c(Cl)c1,cell-free assay,,,0.5 µM,remaining signal,96.8%
Cc1cc(NC(=O)c2cccc3cc(-c4cccc5[nH]nc(N)c45)ccc23)ccc1F,enzyme activity,inhibitor,,0.1 µM,activity vs control,98%
Cc1noc([C@H]2C[C@@H](c3ccc(C(F)(F)F)cc3)CN(C(=O)N3CCS(=O)(=O)C3)C2)n1,cell-free assay,,competition with immobilised ligand,1 µM,remaining binding,87%
FC(F)c1nc2ccccc2n1-c1nc(N2CCOCC2)nc(N2CCOCC2)n1,enzyme activity,inhibitor,,10 µM,remaining activity,100%
Cc1ccc(NC(=O)c2ccc(C)c(C(F)(F)F)c2)cc1C#Cc1nn(C2CCC(O)CC2)c2ncnc(N)c12 (centres unmarked),cell-free assay,,,10 µM,remaining signal,68%
O=C1NC(=O)c2cc(Nc3ccc(F)cc3)c(Nc3ccc(F)cc3)cc21,cell-free assay,,,0.5 µM,remaining signal,98.5%
Cc1sc(C(=O)NC2COC2)cc1-n1cc(NC(=O)Nc2c(F)cccc2Cl)cn1,enzyme activity,inhibitor,,10 µM,remaining activity,106%
CNC(=O)c1cc(Oc2ccc(NC(=O)Nc3ccc(Cl)c(C(F)(F)F)c3)cc2)ccn1,cell-free assay,,,0.5 µM,remaining signal,101%
COc1cc2ncnc(Nc3ccc(Oc4ccccc4)c(C)c3C)c2cc1OC,enzyme activity,inhibitor,,1 µM,inhibition,7%
CC/C(=N\NC(=O)NCc1cccc(O)c1)c1ccc(O)c(C)c1O,enzyme activity,inhibitor,,0.1 µM,inhibition,3%
CCN(CC)CCNC(=O)c1c(C)[nH]c(/C=C2\C(=O)Nc3ccc(F)cc32)c1C,enzyme activity,inhibitor,,0.3 µM,inhibition,-8%
O=C(Nc1cnc(Oc2ccc(F)cc2)nc1)N1CCc2ncccc2[C@@H]1c1ccc(F)cc1,cell-free assay,,competition with immobilised ligand,1 µM,remaining binding,59%
Cc1ccc(Nc2nccc(N(C)c3ccc4c(C)n(C)nc4c3)n2)cc1S(N)(=O)=O,enzyme activity,inhibitor,,0.3 µM,inhibition,1%
Oc1cccc(-c2nc(N3CCOCC3)c3oc4ncccc4c3n2)c1,enzyme activity,inhibitor,,10 µM,remaining activity,106%
FC(F)(F)Oc1cccc(-c2cnc3ccc(-c4ccncc4)nn23)c1,enzyme activity,inhibitor,radiometric,5 µM,activity vs control,88%
CSc1cccnc1N1CCN(Cc2nc3ccccc3[nH]2)CC1,cell-free assay,,competition with immobilised ligand,1 µM,remaining binding,100%
CCOc1cc(-c2nncn2C)ccc1Nc1ncc2cc(C)nc(NCC(C)(C)C)c2n1,enzyme activity,inhibitor,FRET,1 µM,inhibition,< 15%
CC(C)CC(=O)N1CCc2nc(-c3ccc(Br)cc3)nc(N(C)Cc3ccccc3)c2C1,cell-free assay,,competition with immobilised ligand,0.1 µM,remaining binding,100%
CNCc1ccc(-c2cc(-c3nc(-c4ccc(S(=O)(=O)C(C)C)cc4)cnc3N)on2)cc1,enzyme activity,inhibitor,,0.4 µM,inhibition,7%
Cc1nc(N2CC[C@@H](O)C2)ncc1-c1cc(C(F)(F)F)cc2[nH]ncc12,cell-free assay,,competition with immobilised ligand,1 µM,remaining binding,100%
COc1cc(Nc2c(C#N)cnc3cc(OCCCN4CCN(C)CC4)c(OC)cc23)c(Cl)cc1Cl,cell-free assay,,,0.5 µM,remaining signal,69.4%
O=C(CSc1nc2nccnc2c(=O)n1CCc1ccccc1)Nc1nccs1,enzyme activity,inhibitor,,10 µM,inhibition,1%
Cc1cc(NC(=O)c2cccc(S(F)(F)(F)(F)F)c2)cc(-n2ccn3nc(-c4cccnc4)cc23)c1,cell-free assay,,competition with immobilised ligand,1 µM,remaining binding,100%
CC(C)(C)c1nc(-c2cccc(NS(=O)(=O)c3c(F)cccc3F)c2F)c(-c2ccnc(N)n2)s1,enzyme activity,inhibitor,radiometric,1 µM,remaining activity,88%
